Reference: ChEMBL document CHEMBL3085657, “Preparation and in vitro photodynamic activities of folate-conjugated distyryl boron dipyrromethene based photosensitizers” (J Med Chem, 2013)

How the values were obtained:
KB [1] = assay: Photocytotoxicity against human KB cells overexpressing folate receptor assessed as cell viability incubated for 24 hrs followed by halogen light illumination measured after 20 mins by MTT assay; type: functional, cell-based
How it was run: (§1)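 Cells seeded at about 1 × 10^4 (KB) or 2 × 10^4 (MCF-7) per well, grown overnight, then exposed to serial dilutions in folic acid free RPMI 1640. Dilutions came from 1.6 mM DMF stocks taken to 80 μM with aqueous Tween 80. After PBS rinse and fresh medium, cells were illuminated (halogen lamp, λ > 610 nm, 40 mW cm−2, 20 min, 48 J cm−2) and kept overnight at 37 °C. Read by MTT (3 h) with SDS/isopropanol solubilisation and A540. Viability is relative to wells without compound; three experiments in quadruplicate, mean ± SEM.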

MCF7 [2] = assay: Selectivity ratio of IC50 for human MCF7 cells expressing low level of folate receptor to IC50 for human KB cells overexpressing folate receptor; type: functional; how it was run: as §1
MCF7 [3] = assay: Photocytotoxicity against human MCF7 cells expressing low level of folate receptor assessed as cell viability incubated for 24 hrs followed by halogen light illumination measured after 20 mins by MTT assay; type: functional, cell-based; how it was run: as §1
[4] = Cellular uptake in endoplasmic reticulum of human KB cells overexpressing folate receptor at 1 uM after 24 hrs by ER-tracker green based-confocal microscopic analysis; type: ADME, cell-based
How it was run: (§2)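 KB cells (about 1 × 10^5 on coverslips, overnight at 37 °C, 5% CO2) given conjugate at 1 μM in folic acid free medium for 24 h. Then 15 min with Lyso-Tracker Green DND 26 (4.0 μM in medium), Mito-Tracker Green FM (0.2 μM in medium) or ER-Tracker Green (1.0 μM in PBS). PBS rinse; confocal imaging with 488 nm argon and 633 nm He-Ne lasers.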

MCF7 [5] = assay: Cytotoxicity against human MCF7 cells expressing low level of folate receptor assessed as cell viability at 80 uM after 24 hrs by MTT assay in absence of halogen light; type: cell-based; conditions: mcf7, 24 h
[6] = Induction of singlet oxygen formation in DMF assessed as photodegradation of DPBF at 4 uM; type: physicochemical
How it was run: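 Singlet oxygen generation measured in DMF with 1,3-diphenylisobenzofuran as scavenger. Scavenger photodegradation followed as the fall in absorbance at 415 nm over time, with ZnPc as the reference.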

KB [7] = assay: Cellular uptake in human KB cells overexpressing folate receptor at 1 uM after 24 hrs by bright field microscopy-based fluorescence assay; type: ADME, cell-based
How it was run: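 About 2 × 10^5 KB cells grown overnight on coverslips, then exposed to conjugate (1.0 μM) in folic acid free medium for 24 h at 37 °C. PBS rinse; confocal imaging with 633 nm He-Ne excitation and emission collected at 650−750 nm. Mean intracellular fluorescence taken over 50 cells per sample, reported as mean ± SD.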

[8] = Ratio of cellular uptake in human KB cells to human MCF7 cells at 5 uM after 24 hrs; type: ADME, cell-based; conditions: mcf7, 24 h
How it was run: (§3)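 KB or MCF-7 cells (about 2 × 10^5 on coverslips, overnight at 37 °C, 5% CO2) incubated 24 h with 5.0 μM conjugate in folic acid free medium. PBS rinse; inverted microscope with 630 nm excitation, emission collected above 660 nm. Mean intracellular fluorescence from 24 cells per sample (mean ± SD), compared between the two lines.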

MCF7 [9] = assay: Cellular uptake in human MCF7 cells expressing low level of folate receptor at 5 uM after 24 hrs by bright field microscopy-based fluorescence assay; type: ADME, cell-based; conditions: mcf7, 24 h; how it was run: as §3
[10] = Cellular uptake in mitochondria of human KB cells overexpressing folate receptor at 1 uM after 24 hrs by mito-tracker green FM-based confocal microscopic analysis; type: ADME; how it was run: as §2
KB [11] = assay: Cellular uptake in human KB cells overexpressing folate receptor at 5 uM after 24 hrs by bright field microscopy-based fluorescence assay; type: ADME, cell-based; how it was run: as §3
KB [12] = assay: Photocytotoxicity against human KB cells overexpressing folate receptor assessed as cell viability at IC50 incubated for 24 hrs followed by halogen light illumination measured after 20 mins by MTT assay in presence of free folic acid; type: functional
[13] = Cellular uptake in lysosome of human KB cells overexpressing folate receptor at 1 uM after 24 hrs by lyso-tracker DND 26-based confocal microscopic analysis; type: ADME, cell-based; how it was run: as §2
KB [14] = assay: Cytotoxicity against human KB cells overexpressing folate receptor assessed as cell viability at 80 uM after 24 hrs by MTT assay in absence of halogen light; type: cell-based

Drug uptake [4]	Activity [6]	Drug uptake (KB [7])	Ratio [8]	Drug uptake (MCF7 [9])	Drug uptake [10]	Drug uptake (KB [11])	Drug uptake [13]	Structure (SMILES)	IC50 (KB [1]) [nM]	Ratio IC50 (MCF7 [2])	IC50 (MCF7 [3]) [nM]	Activity (MCF7 [5])	Activity (KB [12]) [%]	Activity (KB [14])
								C#CCOCCOCCOCCOc1ccc(C2=C3C(C)=C(I)C(/C=C/c4ccc(OCCOCCOCCOC)cc4)=[N+]3[B-](F)(F)n3c(/C=C/c4ccc(OCCOCCOCCOC)cc4)c(I)c(C)c32)cc1	20	3	60			
Active	Active	Active	5	Not Active	Not Active	Active	Active	COCCOCCOCCOc1ccc(/C=C/C2=[N+]3C(=C(c4ccc(OCc5cn(CCOCCOCCNC(=O)CC[C@H](NC(=O)c6ccc(NCc7cnc8nc(N)[nH]c(=O)c8n7)cc6)C(=O)O)nn5)cc4)c4c(C)c(I)c(/C=C/c5ccc(OCCOCCOCCOC)cc5)n4[B-]3(F)F)C(C)=C2I)cc1	60	43	2560	Non-toxic	94	Non-toxic
Active	Active	Active					Active	COCCOCCOCCOc1ccc(/C=C/C2=[N+]3C(=C(c4ccc(OCCOCCOCCOCc5cn(CCOCCOCCNC(=O)CC[C@H](NC(=O)c6ccc(NCc7cnc8nc(N)[nH]c(=O)c8n7)cc6)C(=O)O)nn5)cc4)c4c(C)c(I)c(/C=C/c5ccc(OCCOCCOCCOC)cc5)n4[B-]3(F)F)C(C)=C2I)cc1	180	6	1000	Non-toxic		Non-toxic
								Nc1nc(=O)c2nc(CNc3ccc(C(=O)N[C@@H](CCC(=O)O)C(=O)O)cc3)cnc2[nH]1 [FOLIC ACID]	500					
